# According to PMC10843616 (European journal of medicinal chemistry, 2023):
# Like-named read-outs stand apart in the source and are kept apart here.
# Tests used:
# [1] = tested on: bloodstream forms of T. brucei brucei (strain 427); experiment: T. b. brucei growth inhibition, Alamar blue assay; type: cell-based, Trypanosoma brucei brucei; conditions: Hep G2 CC50 / T.b.b EC50
# [2] = tested on: Bloodstream forms of T. b. rhodesiense (STIB 900); experiment: T. b. rhodesiense growth inhibition, resazurin assay; type: cell-based, Trypanosoma brucei rhodesiense; conditions: for SI (CC50/EC50), T.b.r: Hep G2 CC50 / T.b.r EC50
# [3] = tested on: Bloodstream forms of T. b. gambiense (130R); experiment: T. b. gambiense growth inhibition, resazurin assay; type: cell-based, Trypanosoma brucei gambiense; conditions: for SI (CC50/EC50), T.b.g: Hep G2 CC50 / T.b.g EC50
# T. b. rhodesiense = conditions: 100 mpk once a day; ref as previously reported; cited from earlier work
# [4] = 25 mpk; ref as previously reported; cited from earlier work
# [5] = target: tCatL (trypanosomal cathepsin-L) (Trypanosoma brucei rhodesiense, UniProt Q95PM0); experiment: tCatL inhibition assay; type: biochemical; conditions: at 10 μM after 1 hour
# Summary of the method: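 Recombinant tCatL was expressed in Pichia pastoris and purified. Inhibition was run by a previously published protocol, with E-64 as the positive control.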
# [6] = tested on: T. b. brucei AnTat1.1 trypomastigotes expressing Renilla luciferase; experiment: T. b. brucei acute infection mouse efficacy; type: in vivo, BALB/c mice; conditions: 5 consecutive days; for parasite growth in vivo, intraperitoneal: 100 mpk IP; for parasite growth in vivo, oral: 100 mpk oral gavage
# [7] = tested on: T. b. rhodesiense STIB 900-luc; experiment: T. b. rhodesiense acute infection mouse efficacy; type: in vivo, NMRI mice; conditions: four days; for animals surviving to 60 days with no detectable parasitemia: oral
# Summary of the method: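 Female NMRI mice, five per group, were inoculated i.p. with 1 x 10^4 bloodstream-form STIB 900-luc. Oral gavage started day 3 post-infection for four consecutive days, in PBS with 0.5% hydroxyl-methylcellulose and 0.5% Tween 80. Three mice were infected-untreated controls. Parasitemia was tracked by whole-animal bioluminescence imaging after D-luciferin: twice weekly for two weeks after treatment, then weekly to day 60. Cure meant a day-60 signal not above background.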
# [8] = Single-dose pharmacokinetics in mice; type: in vivo, mice (C57BL/6; conditions: male, C57BL/6, mouse, plasma, oral, 5 mg/kg
# [9] = Human liver microsome stability; type: in vitro ADME; conditions: liver microsomes
structure (smiles),measurement,setting,value
"CNC(=O)/C=C/CNC(=O)c1ccc([N+](=O)[O-])o1 [Compound 11, (E)-N-[4-(methylamino)-4-oxobut-2-en-1-yl]-5-nitrofuran-2-carboxamide]","SI (CC50/EC50), T.b.b",[1],> 44.38
same,"SI (CC50/EC50), T.b.r",[2],> 340.91
same,"SI (CC50/EC50), T.b.g",[3],> 159.57
"O=C(NC/C=C/S(=O)(=O)c1ccccc1)c1ccc([N+](=O)[O-])s1 [Compound 4, (E)-5-nitro-N-[3-(phenylsulfonyl)allyl]thiophene-2-carboxamide]","SI (CC50/EC50), T.b.b",[1],3.21
same,"SI (CC50/EC50), T.b.r",[2],33.47
same,"SI (CC50/EC50), T.b.g",[3],63.81
"O=C(N[C@H](/C=C/S(=O)(=O)c1ccccc1)CCc1ccccc1)c1cc(Cl)c([N+](=O)[O-])[nH]1 [Compound 3, (S,E)-4-chloro-5-nitro-N-[5-phenyl-1-(phenylsulfonyl)pent-1-en-3-yl]-1H-pyrrole-2-carboxamide]","SI (CC50/EC50), T.b.b",[1],>5.13
CSc1ccc(OCc2ncc([N+](=O)[O-])n2C)cc1 [fexinidazole],infected mice treated (cured),T. b. rhodesiense,4 out of 4
same,half-life,[4],48 min
"CS(=O)(=O)CCCNC(=O)c1cccs1 [Compound 16, N-[3-(methylsulfonyl)propyl]thiophene-2-carboxamide]",Percentage inhibition of tCatL,[5],inactive
"CNC(=O)CCCNC(=O)c1ccc([N+](=O)[O-])s1 [Compound 17, N-[4-(methylamino)-4-oxobutyl]-5-nitrothiophene-2-carboxamide]",Percentage inhibition of tCatL,[5],inactive
"CNC(=O)CCCNC(=O)c1cccs1 [Compound 18, N-[4-(methylamino)-4-oxobutyl]thiophene-2-carboxamide]",Percentage inhibition of tCatL,[5],inactive
"Nc1nc(N)nc(Nc2ccc([As]3SCC(CO)S3)cc2)n1 (stereo not shown) [Melarsoprol, reference compound]",EC50,"[3]; Trypanosoma brucei, GAMBIENSE, 68 h, read-out: T.b.g EC50, 130R, 68 h incubation",7 ± 3 nM
"CC(C)C[C@H](NC(=O)[C@H]1O[C@@H]1C(=O)O)C(=O)NCCCCN=C(N)N [Compound E64, E-64, reference compound]",Percentage inhibition of tCatL,[5],100%
"CS(=O)(=O)/C=C/CNC(=O)c1ccc([N+](=O)[O-])o1 [Compound 7, (E)-N-[3-(methylsulfonyl)allyl]-5-nitrofuran-2-carboxamide]","parasite growth in vivo, intraperitoneal",[6],ineffective
same,"parasite growth in vivo, oral",[6],reduced parasitemia
"CNC(=O)/C=C/CNC(=O)c1ccc([N+](=O)[O-])s1 [Compound 10, (E)-N-[4-(methylamino)-4-oxobut-2-en-1-yl]-5-nitrothiophene-2-carboxamide]","SI (CC50/EC50), T.b.b",[1],> 138.88
same,"SI (CC50/EC50), T.b.r",[2],> 535.71
same,EC90,"[2]; Trypanosoma brucei, RHODESIENSE|STIB900, read-out: EC90 for T. b. rhodesiense",210 nM
same,"parasite growth in vivo, intraperitoneal",[6],suppressed parasite growth
same,"parasite growth in vivo, oral",[6],suppressed parasite growth
same,"SI (CC50/EC50), T.b.g",[3],> 576.92
same,animals surviving to 60 days,"[7]; 100 mpk b.i.d, orally",3 out of 5
same,animals surviving to 60 days with no detectable parasitemia,[7]; 200 mpk once daily,4 out of 5
same,animals surviving to 60 days with no detectable parasitemia,[7]; 200 mpk twice daily,4 out of 5
same,concentration at 2 h,[8],720 nM
O=C(N[C@H](/C=C/S(=O)(=O)c1ccccc1)CCc1ccccc1)c1ccc([N+](=O)[O-])o1 [Compound 1],half-life,[9],10.8 min
"O=C(NC/C=C/S(=O)(=O)c1ccccc1)c1ccco1 [Compound 6, (E)-N-[3-(phenylsulfonyl)allyl]furan-2-carboxamide]","SI (CC50/EC50), T.b.b",[1],34.02
